Results reported in ChEMBL document CHEMBL4052637, “Discovery and Characterization of R/S-N-3-Cyanophenyl-N'-(6-tert-butoxycarbonylamino-3,4-dihydro-2,2-dimethyl-2H-1-benzopyran-4-yl)urea, a New Histone Deacetylase Class III Inhibitor Exerting Antiproliferative Activity against Cancer Cell Lines” (J Med Chem, 2017).
Active and inactive are the calls of the source. The rule behind the calls is not given here.

Assays:
[1] = target: T1, NAD-dependent protein deacetylase sirtuin-1 (Homo sapiens) (UniProt Q96EB6); test: Inhibition of SIRT1 in human Hs683 cells assessed as increase of histone H4 acetylation at 5 uM after 8 hrs by Western blotting method relative to control; type: cell-based
T1 sequence (whole entry): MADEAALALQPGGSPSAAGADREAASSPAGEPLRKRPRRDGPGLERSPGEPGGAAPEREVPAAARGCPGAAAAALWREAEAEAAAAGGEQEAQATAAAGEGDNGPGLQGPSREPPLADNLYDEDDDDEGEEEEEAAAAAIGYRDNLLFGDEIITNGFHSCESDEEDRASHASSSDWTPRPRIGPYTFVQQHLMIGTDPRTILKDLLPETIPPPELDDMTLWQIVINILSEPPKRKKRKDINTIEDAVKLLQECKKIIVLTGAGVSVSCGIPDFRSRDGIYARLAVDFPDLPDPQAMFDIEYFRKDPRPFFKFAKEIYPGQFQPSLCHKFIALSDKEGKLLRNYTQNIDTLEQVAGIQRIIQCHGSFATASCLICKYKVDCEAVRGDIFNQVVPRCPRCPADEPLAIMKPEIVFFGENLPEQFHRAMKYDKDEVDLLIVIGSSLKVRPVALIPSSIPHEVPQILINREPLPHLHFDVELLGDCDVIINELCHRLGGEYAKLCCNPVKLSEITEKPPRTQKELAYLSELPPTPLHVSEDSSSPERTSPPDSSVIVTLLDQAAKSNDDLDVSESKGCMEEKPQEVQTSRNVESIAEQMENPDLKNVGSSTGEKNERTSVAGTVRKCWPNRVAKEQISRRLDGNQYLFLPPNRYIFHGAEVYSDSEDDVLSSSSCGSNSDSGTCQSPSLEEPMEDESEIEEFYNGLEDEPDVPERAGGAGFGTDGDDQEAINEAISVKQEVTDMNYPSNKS

SW1573/2R160 = test: Antiproliferative activity against human SW1573/2R160 cells overexpressing ABCB1 after 72 hrs by MTT assay; type: functional, cell-based
Summary of the method: (§1)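 MTT assay: cells in RPMI 1640 with 10% heat-inactivated FCS at 37 °C and 5% CO2 were seeded 24 h before treatment. They were exposed 72 h to compound at 0.01–100 μM, with DMSO as solvent.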

UACC-62 = test: Growth inhibition of human UACC62 cells after 48 hrs by SRB assay; type: functional; conditions: UACC-62, 48 h
M14 = test: Growth inhibition of human M14 cells after 48 hrs by SRB assay; type: functional; conditions: M14, 48 h
[2] = target: Histone deacetylase 11 (Homo sapiens) (UniProt Q96DB2); test: Inhibition of N-terminal His-tagged recombinant human HDAC11 expressed in baculovirus infected insect Sf9 cells at 0.1 to 100 uM using Fluor-de-Lys-SIRT1 as substrate after 15 mins by fluorescence assay
Histone deacetylase 11 (Homo sapiens), sequence (Q96DB2 whole entry): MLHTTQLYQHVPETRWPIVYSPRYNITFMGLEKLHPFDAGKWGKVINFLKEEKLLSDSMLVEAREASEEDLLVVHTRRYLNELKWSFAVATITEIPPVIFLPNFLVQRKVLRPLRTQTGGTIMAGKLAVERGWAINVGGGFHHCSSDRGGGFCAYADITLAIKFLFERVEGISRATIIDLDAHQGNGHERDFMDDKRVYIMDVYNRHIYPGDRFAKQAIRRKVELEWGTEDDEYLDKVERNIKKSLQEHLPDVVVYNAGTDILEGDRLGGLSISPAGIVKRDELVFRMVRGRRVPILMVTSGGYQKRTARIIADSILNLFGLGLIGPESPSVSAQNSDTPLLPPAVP

[3] = target: T1, NAD-dependent protein deacetylase sirtuin-1 (Homo sapiens); test: Inhibition of SIRT1 in human U373 cells assessed as increase of histone H4 acetylation at 1 uM after 8 hrs by Western blotting method relative to control; type: cell-based
KB 3-1 = test: Antiproliferative activity against human KB-3-1 cells after 72 hrs by MTT assay; type: functional, cell-based; summary of the method: as §1
[4] = target: Histone deacetylase 1 (Homo sapiens) (UniProt Q13547); test: Inhibition of His-tagged recombinant human HDAC1 expressed in baculovirus expression system at 0.1 to 100 uM using Fluor-de-Lys-SIRT1 as substrate after 15 mins by fluorescence assay
Histone deacetylase 1 (Homo sapiens), sequence (Q13547 whole entry): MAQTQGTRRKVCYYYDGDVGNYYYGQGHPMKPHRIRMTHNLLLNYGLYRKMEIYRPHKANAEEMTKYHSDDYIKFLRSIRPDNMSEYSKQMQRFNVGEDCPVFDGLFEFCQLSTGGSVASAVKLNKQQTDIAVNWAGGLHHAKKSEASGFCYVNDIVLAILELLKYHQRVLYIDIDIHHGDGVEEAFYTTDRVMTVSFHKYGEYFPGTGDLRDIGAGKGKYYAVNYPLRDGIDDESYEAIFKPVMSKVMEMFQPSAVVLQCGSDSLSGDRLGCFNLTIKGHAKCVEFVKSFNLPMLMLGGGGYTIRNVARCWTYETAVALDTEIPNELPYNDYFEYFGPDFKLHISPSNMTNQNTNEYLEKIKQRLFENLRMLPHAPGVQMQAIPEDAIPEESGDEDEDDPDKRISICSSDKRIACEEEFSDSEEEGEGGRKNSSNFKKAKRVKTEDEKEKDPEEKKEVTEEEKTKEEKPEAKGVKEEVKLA

[5] = target: T2, NAD-dependent protein deacetylase sirtuin-2 (Homo sapiens) (UniProt Q8IXJ6); test: Inhibition of SIRT2 in human U373 cells assessed as increase of alpha-tubulin acetylation at 10 uM after 8 hrs by Western blotting method relative to control; type: cell-based
T2 sequence (whole entry): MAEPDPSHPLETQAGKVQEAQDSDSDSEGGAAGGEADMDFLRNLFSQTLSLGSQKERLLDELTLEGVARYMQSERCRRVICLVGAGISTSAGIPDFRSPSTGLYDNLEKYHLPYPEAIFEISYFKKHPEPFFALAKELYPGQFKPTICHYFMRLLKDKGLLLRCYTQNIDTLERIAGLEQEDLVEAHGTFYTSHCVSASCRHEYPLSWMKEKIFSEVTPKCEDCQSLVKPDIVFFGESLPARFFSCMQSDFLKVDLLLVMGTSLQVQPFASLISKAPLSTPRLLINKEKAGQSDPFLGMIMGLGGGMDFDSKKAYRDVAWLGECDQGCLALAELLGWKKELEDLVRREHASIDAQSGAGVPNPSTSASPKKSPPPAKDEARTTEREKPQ

T47D = test: Growth inhibition of human T47D cells after 48 hrs by SRB assay; type: functional
[6] = target: T1, NAD-dependent protein deacetylase sirtuin-1 (Homo sapiens); test: Inhibition of SIRT1 in human U373 cells assessed as increase of histone H4 acetylation at 10 uM after 8 hrs by Western blotting method relative to control; type: cell-based
[7] = target: T1, NAD-dependent protein deacetylase sirtuin-1 (Homo sapiens); test: Inhibition of SIRT1 in human Hs683 cells assessed as increase of histone H3K56 acetylation at 10 to 25 after 8 to 24 hrs by Western blotting method; type: cell-based
Summary of the method: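 Cells treated with the compound, then histone H3K56 acetylation assessed by Western blot on histone extracts; histone H1 or Coomassie staining as loading control.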

[8] = target: Histone deacetylase 3 (Homo sapiens) (UniProt O15379); test: Inhibition of His-tagged recombinant human HDAC3 expressed in baculovirus infected insect cells at 0.1 to 100 uM using Fluor-de-Lys-SIRT1 as substrate after 15 mins by fluorescence assay
Histone deacetylase 3 (Homo sapiens), sequence (O15379 whole entry): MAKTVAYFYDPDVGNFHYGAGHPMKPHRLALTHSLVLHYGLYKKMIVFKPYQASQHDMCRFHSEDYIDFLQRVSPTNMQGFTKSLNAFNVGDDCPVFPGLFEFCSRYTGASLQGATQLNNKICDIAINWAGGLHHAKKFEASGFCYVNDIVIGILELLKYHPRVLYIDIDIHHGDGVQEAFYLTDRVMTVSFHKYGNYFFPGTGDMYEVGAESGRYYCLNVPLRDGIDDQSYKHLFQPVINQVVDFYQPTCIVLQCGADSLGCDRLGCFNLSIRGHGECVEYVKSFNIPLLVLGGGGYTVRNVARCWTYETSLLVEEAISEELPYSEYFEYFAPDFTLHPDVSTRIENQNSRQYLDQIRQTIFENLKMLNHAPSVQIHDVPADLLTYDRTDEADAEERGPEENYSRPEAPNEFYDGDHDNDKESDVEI

[9] = target: T1, NAD-dependent protein deacetylase sirtuin-1 (Homo sapiens); test: Inhibition of SIRT1 in human Hs683 cells assessed as increase of histone H4 acetylation at 1 uM after 8 hrs by Western blotting method relative to control; type: cell-based
NCI-H460 = test: Growth inhibition of human NCI-H460 cells after 48 hrs by SRB assay; type: functional; conditions: NCI-H460, 48 h
Hs 683 = test: Inhibition of spheroid forming capacity of human Hs683 cells assessed as decrease in volume of multicellular tumor spheroids at 5 to 10 uM treated for 24 hrs measured after 96 hrs by bright field microscopic method; type: functional, cell-based
Summary of the method: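 Spheroids formed from 1 × 10^3 cells in 25 μL. Cells were pretreated 24 h with compound then left untreated 96 h, or untreated spheroids were cultured 96 h with compound. Surface measured from bright-field images; volume in voxels from 3D plots after image segmentation. Mean ± SD of three independent experiments.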

HL-60(TB) = test: Growth inhibition of human HL-60(TB) cells after 48 hrs by SRB assay; type: functional; conditions: HL-60, 48 h
ACHN = test: Growth inhibition of human ACHN cells after 48 hrs by SRB assay; type: functional
PC-3 = test: Growth inhibition of human PC3 cells after 48 hrs by SRB assay; type: functional; conditions: PC-3, 48 h
HCT-15 = test: Growth inhibition of human HCT15 cells after 48 hrs by SRB assay; type: functional; conditions: HCT-15, 48 h
PBMC = test: Cytotoxicity against human PBMC assessed as decrease in cell viability at 1 to 100 uM after 24 to 48 hrs; type: cell-based
Malme-3M = test: Growth inhibition of human MALME-3M cells after 48 hrs by SRB assay; type: functional

In the case of `CC(C)(C)OC(=O)Nc1ccc2c(c1)C(NC(=O)Nc1cccc(C#N)c1)CC(C)(C)O2` (configuration not stated), the fold change (FC) [1] is reported as 8.3, the Activity (SW1573/2R160) is reported as “Active” and the GI50 (UACC-62) is reported as 1000 nM. The GI50 (M14) was 4170 nM, the inhibition [2] was “inactive” and the fold change (FC) [3] was 1.1. For the same compound, the Activity (KB 3-1) was “Active”, the inhibition [4] was “inactive” and the fold change (FC) [5] was 8.6. The GI50 (T47D) was 2690 nM, the fold change (FC) [6] was 4.1 and the inhibition [7] was “Active”. For the same compound, the inhibition [8] was “inactive”, the fold change (FC) [9] was 1.3 and the GI50 (NCI-H460) was 3020 nM. For the same compound, the inhibition (Hs 683) was “Active”, the GI50 (HL-60(TB)) was 2570 nM and the GI50 (ACHN) was 3800 nM. The GI50 (PC-3) was 759 nM, the GI50 (HCT-15) was 2000 nM and the Activity (PBMC) was “Non-Toxic”. For the same compound, the GI50 (Malme-3M) was 4070 nM.
